Reference: ChEMBL document CHEMBL4813946, “Discovery of novel 4-azaaryl-N-phenylpyrimidin-2-amine derivatives as potent and selective FLT3 inhibitors for acute myeloid leukaemia with FLT3 mutations” (Eur J Med Chem, 2021)

Key:
[1] = system: MV4-11; test: Induction of apoptosis in human MV4-11 cells assessed as late apoptotic cells at 1 x GI50 concentration incubated for 24 hrs by annexin V-FITC and propidium iodide staining based flow cytometry (reference value: 12.45 %); assay type: functional
[2] = system: NB-4; test: Antiproliferative activity against human NB-4 cells harboring wild type FLT3 assessed as reduction in cell viability after 72 hrs by resazurin assay; assay type: functional
Procedure, shortened: (§1)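 Cells seeded and pre-incubated 24 h at 37 °C, 5% CO2, then given a five-fold dilution series of compound (from 10 mM DMSO stock) in medium, in triplicate. Resazurin added after 72 h exposure, 4 h in dark at 37 °C. Fluorescence read at 570/585 nm, normalised to DMSO vehicle. GI50 by non-linear regression; mean ± SD of at least two replicates.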

[3] = system: U-937; test: Induction of apoptosis in human U937 cells assessed as viable cells at 5 x GI50 concentration incubated for 48 hrs by annexin V-FITC staining based flow cytometry (reference value: 86.25 %); assay type: functional
[4] = system: MV4-11; test: Induction of apoptosis in human MV4-11 cells assessed as late apoptotic cells at 10 x GI50 concentration incubated for 48 hrs by annexin V-FITC and propidium iodide staining based flow cytometry (reference value: 6.59 %); assay type: functional
[5] = system: U-937; test: Induction of apoptosis in human U937 cells assessed as viable cells at 1 x GI50 concentration incubated for 24 hrs by annexin V-FITC and propidium iodide staining based flow cytometry (reference value: 86.80 %); assay type: functional
[6] = system: U-937; test: Induction of apoptosis in human U937 cells assessed as early apoptotic cells at 1 x GI50 concentration incubated for 48 hrs by annexin V-FITC staining based flow cytometry (Rvb =2.78 %); assay type: functional
[7] = system: MV4-11; test: Induction of apoptosis in human MV4-11 cells assessed as viable cells at 5 x GI50 concentration incubated for 24 hrs by annexin V-FITC and propidium iodide staining based flow cytometry (reference value: 84.68 %); assay type: functional
[8] = system: MV4-11; test: Induction of apoptosis in human MV4-11 cells assessed as necrotic cells at 1 x GI50 concentration incubated for 24 hrs by annexin V-FITC and propidium iodide staining based flow cytometry (reference value: 0.75 %); assay type: functional
[9] = system: MV4-11; test: Induction of apoptosis in human MV4-11 cells assessed as late apoptotic cells at 20 x GI50 concentration incubated for 48 hrs by annexin V-FITC and propidium iodide staining based flow cytometry (reference value: […] %); assay type: functional
[10] = system: MV4-11; test: Induction of apoptosis in human MV4-11 cells assessed as viable cells at 20 x GI50 concentration incubated for 48 hrs by annexin V-FITC and propidium iodide staining based flow cytometry (reference value: 91.87 %); assay type: functional
[11] = target: Receptor-type tyrosine-protein kinase FLT3 (Homo sapiens, UniProt P36888, R595-E596INSEY); test: Inhibition of FLT3 R595_E596insEY mutant (unknown origin) incubated for 120 mins by ADP-glo based luminescence assay
[12] = Inhibition of FLT3 ITD-W51 mutant (unknown origin) incubated for 120 mins by ADP-glo based luminescence assay; parameters: species or system Homo sapiens
[13] = system: U-937; test: Induction of apoptosis in human U937 cells assessed as early apoptotic cells at 5 x GI50 concentration incubated for 48 hrs by annexin V-FITC staining based flow cytometry (reference value: 2.78%); assay type: functional
[14] = system: MV4-11; test: Induction of apoptosis in human MV4-11 cells assessed as viable cells at 20 x GI50 concentration incubated for 24 hrs by annexin V-FITC and propidium iodide staining based flow cytometry (reference value: 84.68 %); assay type: functional
[15] = system: MV4-11; test: Induction of apoptosis in human MV4-11 cells assessed as necrotic cells at 5 x GI50 concentration incubated for 48 hrs by annexin V-FITC and propidium iodide staining based flow cytometry (reference value: 0.45 %); assay type: functional
[16] = system: U-937; test: Induction of apoptosis in human U937 cells assessed as late apoptotic cells at 20 x GI50 concentration incubated for 24 hrs by annexin V-FITC and propidium iodide staining based flow cytometry (reference value: […] %); assay type: functional
[17] = system: MV4-11; test: Antiproliferative activity against human MV4-11 cells harboring FLT3-ITD mutant assessed as reduction in cell viability after 72 hrs by resazurin assay; assay type: functional; procedure, shortened: as §1
[18] = system: U-937; test: Induction of apoptosis in human U937 cells assessed as early apoptotic cells at 5 x GI50 concentration incubated for 24 hrs by annexin V-FITC and propidium iodide staining based flow cytometry (Rvb =1.81 %); assay type: functional
[19] = system: U-937; test: Induction of apoptosis in human U937 cells assessed as viable cells at 20 x GI50 concentration incubated for 48 hrs by annexin V-FITC staining based flow cytometry (reference value: 86.25%); assay type: functional
[20] = system: MV4-11; test: Induction of apoptosis in human MV4-11 cells assessed as viable cells at 5 x GI50 concentration incubated for 48 hrs by annexin V-FITC and propidium iodide staining based flow cytometry (reference value: 91.87 %); assay type: functional
[21] = system: U-937; test: Induction of apoptosis in human U937 cells assessed as early apoptotic cells at 10 x GI50 concentration incubated for 24 hrs by annexin V-FITC and propidium iodide staining based flow cytometry (reference value: 1.81 %); assay type: functional
[22] = system: MV4-11; test: Induction of apoptosis in human MV4-11 cells assessed as viable cells at 10 x GI50 concentration incubated for 48 hrs by annexin V-FITC and propidium iodide staining based flow cytometry (reference value: 91.87 %); assay type: functional
[23] = system: U-937; test: Induction of apoptosis in human U937 cells assessed as early apoptotic cells at 10 x GI50 concentration incubated for 48 hrs by annexin V-FITC staining based flow cytometry (reference value: 2.78 %); assay type: functional
[24] = system: U-937; test: Induction of apoptosis in human U937 cells assessed as necrotic cells at 5 x GI50 concentration incubated for 48 hrs by annexin V-FITC staining based flow cytometry (reference value: 1.16 %); assay type: functional
[25] = system: U-937; test: Induction of apoptosis in human U937 cells assessed as viable cells at 1 x GI50 concentration incubated for 48 hrs by annexin V-FITC staining based flow cytometry (reference value: 86.25 %); assay type: functional
[26] = system: MV4-11; test: Induction of apoptosis in human MV4-11 cells assessed as necrotic cells at 10 x GI50 concentration incubated for 24 hrs by annexin V-FITC and propidium iodide staining based flow cytometry (reference value: 0.75 %); assay type: functional
[27] = system: MV4-11; test: Induction of apoptosis in human MV4-11 cells assessed as early apoptotic cells at 10 x GI50 concentration incubated for 24 hrs by annexin V-FITC and propidium iodide staining based flow cytometry (reference value: 2.12 %); assay type: functional
[28] = Inhibition of FLT3 ITD-NPOS mutant (unknown origin) incubated for 120 mins by ADP-glo based luminescence assay; parameters: species or system Homo sapiens
[29] = system: MV4-11; test: Induction of apoptosis in human MV4-11 cells assessed as necrotic cells at 5 x GI50 concentration incubated for 24 hrs by annexin V-FITC and propidium iodide staining based flow cytometry (reference value: 0.75 %); assay type: functional
[30] = system: MV4-11; test: Induction of apoptosis in human MV4-11 cells assessed as necrotic cells at 20 x GI50 concentration incubated for 48 hrs by annexin V-FITC and propidium iodide staining based flow cytometry (reference value: […] %); assay type: functional
[31] = system: MV4-11; test: Induction of apoptosis in human MV4-11 cells assessed as early apoptotic cells at 10 x GI50 concentration incubated for 48 hrs by annexin V-FITC and propidium iodide staining based flow cytometry (reference value: 1.08 %); assay type: functional

Sequence of Receptor-type tyrosine-protein kinase FLT3 (P36888 whole entry, looked up, stated change not applied): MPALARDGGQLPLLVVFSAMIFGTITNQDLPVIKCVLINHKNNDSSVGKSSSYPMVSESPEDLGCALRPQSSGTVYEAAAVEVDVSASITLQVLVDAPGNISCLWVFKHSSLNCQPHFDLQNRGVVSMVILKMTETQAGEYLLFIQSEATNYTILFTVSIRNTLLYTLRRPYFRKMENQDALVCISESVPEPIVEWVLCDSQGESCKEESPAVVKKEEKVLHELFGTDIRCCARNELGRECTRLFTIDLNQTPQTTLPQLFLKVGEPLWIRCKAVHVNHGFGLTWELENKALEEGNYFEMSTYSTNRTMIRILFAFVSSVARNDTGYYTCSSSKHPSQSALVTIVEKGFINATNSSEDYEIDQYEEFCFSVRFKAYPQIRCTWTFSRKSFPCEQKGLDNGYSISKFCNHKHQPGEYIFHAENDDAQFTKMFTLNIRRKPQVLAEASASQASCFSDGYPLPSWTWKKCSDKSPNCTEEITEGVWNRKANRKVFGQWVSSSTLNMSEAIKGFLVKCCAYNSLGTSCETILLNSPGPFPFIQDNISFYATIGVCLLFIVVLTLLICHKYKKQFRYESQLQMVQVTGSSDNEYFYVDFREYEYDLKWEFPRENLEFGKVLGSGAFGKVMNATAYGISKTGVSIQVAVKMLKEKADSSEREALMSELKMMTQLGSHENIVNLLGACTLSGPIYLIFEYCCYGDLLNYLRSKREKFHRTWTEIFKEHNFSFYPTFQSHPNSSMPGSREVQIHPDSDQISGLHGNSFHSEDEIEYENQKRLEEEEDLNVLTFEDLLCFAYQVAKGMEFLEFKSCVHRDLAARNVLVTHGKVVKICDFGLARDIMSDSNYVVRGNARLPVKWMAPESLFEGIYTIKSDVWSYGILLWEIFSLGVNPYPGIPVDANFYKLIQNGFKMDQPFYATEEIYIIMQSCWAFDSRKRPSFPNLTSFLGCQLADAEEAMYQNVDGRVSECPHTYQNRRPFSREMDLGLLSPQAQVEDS

CC(=O)N1CCN(c2ccc(Nc3nccc(-c4cn(C)c5ncccc45)n3)cc2)CC1
Activity [1]: 14.35% | GI50 [2]: 1060 nM | Activity [3]: 88.11% | Activity [4]: 23.5% | Activity [5]: 88.19% | Activity [6]: 2.21% | Activity [7]: 79.81% | Activity [8]: 1.74% | Activity [9]: 1.56% | Activity [10]: 64.18% | Ki [11]: 77 nM | Ki [12]: 84 nM | Activity [13]: 2.55% | Activity [14]: 73.52% | Activity [15]: 0.86% | Activity [16]: 1.64% | GI50 [17]: 74 nM | Activity [18]: 2.15% | Activity [19]: 80.33% | Activity [20]: 86.83% | Activity [21]: 2.48% | Activity [22]: 72.29% | Activity [23]: 3.06% | Activity [24]: 1.19% | Activity [25]: 87.16% | Activity [26]: 2.13% | Activity [27]: 2.54% | Ki [28]: 262 nM | Activity [29]: 1.86% | Activity [30]: 32.08% | Activity [31]: 2.72%
